Only some compounds are listed: those with a hit (about 29% of all), similar ones and a draw of the others.
CYP2C19 activ: activators of human cytochrome P450 2C19; P33261; recombinant CYP2C19, luciferin-H EGE luminescence; hits give high values; 0 = fully inhibited enzyme, 1 = untreated enzyme; activation factor at 5 µM; 96,000 tested, under 10 active;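 active means activation factor of at least 2 at 5 µM in the primary screen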;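 further: 0 = wells with 2.5 mM tranylcypromine and 1 = vehicle-only wells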
CYP2C9 inhib: blocks human cytochrome P450 2C9 | CYP2C9 Supersomes, luciferin-H conversion, luminescence | AID 777 | actives 20% (n = 96,000) | inhibition, % at 5 µM | P11712;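 active means blocking of liver enzyme CYP2C9 beyond about 50% at 5 µM, limit read from the data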
Target sequence (P11712 whole entry, looked up): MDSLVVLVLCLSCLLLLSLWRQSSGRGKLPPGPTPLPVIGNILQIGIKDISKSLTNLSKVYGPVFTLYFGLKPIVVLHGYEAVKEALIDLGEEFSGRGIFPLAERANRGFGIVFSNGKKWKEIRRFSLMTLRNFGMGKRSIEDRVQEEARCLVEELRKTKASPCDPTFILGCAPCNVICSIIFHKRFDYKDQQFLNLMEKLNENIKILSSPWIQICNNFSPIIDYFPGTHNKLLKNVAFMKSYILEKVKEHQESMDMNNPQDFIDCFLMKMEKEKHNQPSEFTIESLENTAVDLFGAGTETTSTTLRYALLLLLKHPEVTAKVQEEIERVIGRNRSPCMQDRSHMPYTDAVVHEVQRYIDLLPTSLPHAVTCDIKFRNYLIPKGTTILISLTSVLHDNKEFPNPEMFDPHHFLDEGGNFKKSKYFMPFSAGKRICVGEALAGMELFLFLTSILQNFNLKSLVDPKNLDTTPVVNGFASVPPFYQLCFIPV
Ecoli WT expand: growth inhibitors of E. coli BW25113 wild type; growth inhibition, % at 100 µM; AID 710; OD600 absorbance; actives 0.15% (n = 98,000);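 active means growth inhibition above about 50% at one test dose, limit read from the data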;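 further: growth measured after 20 h incubation at 37 °C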
CYP2C19 inhib: human CYP2C19 inhibition. CYP2C19 Supersomes, luciferin-H EGE luminescence, 30 min. inhibition, % at 5 µM. actives 21% (n = 96,000). AID 778;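 active means CYP2C19 inhibition above a set limit at 5 µM in the primary screen, cut at about 50% in these data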;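 further: plate controls were negative control wells for no effect and 2.5 mM tranylcypromine positive control for full effect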
Ecoli tolC: growth inhibitors of E. coli BW25113 tolC mutant. OD615. growth inhibition, % at 10 µM (by protocol). actives 2.2% (n = 65,000);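 active means growth inhibition at or above a cutoff equal to the mean over every tested compound plus 3 SD, cut at about 60% in these data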;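 further: growth measured after 20 h incubation at 37 °C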
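test system = E. coli BW25113 ΔtolC::kan bacteria | medium = LB with kanamycin 50 µg/mL | signal = OD at 615 nm | schedule = 37 °C, 20 h exposure | evaluation = % inhibition of E. coli growth | compound dosing = one dose of 10 µM final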
CYP2C9 activ: increases human cytochrome P450 2C9 activity. P11712. recombinant CYP2C9, luciferin-H conversion, luminescence; hits give high values; factor 1 = untreated enzyme, 0 = blocked. activation factor at 5 µM. actives 1.4% (n = 96,000);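 active means activation factor of 2 or more for CYP2C9 at a 5 µM dose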;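 further: 0 = sulfaphenazole-blocked wells and 1 = vehicle-only wells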
Numbers without * were called inactive; nt = no result shown.

SMILES	CYP2C19 activ	CYP2C9 inhib	Ecoli WT expand	CYP2C19 inhib	Ecoli tolC	CYP2C9 activ
O=C(COc1ccc(Cl)cc1)N(Cc1ccccc1)c1nc(-c2ccccc2)cs1	1.2	-14	-7	-17	nt	1.1
O=C1/C(=C/c2cccnc2)Sc2ccccc21	0.2	66*	13	78*	nt	0.3
COc1ccc(CNC(=O)CSc2nnnn2-c2ccc(O)cc2)cc1	0.1	-23	4	89*	5	1.2
O=C(Nc1cccnc1Cl)c1ccc(S(=O)(=O)N2CCCCCC2)cc1	1.1	27	-10	-8	nt	0.7
Cc1n[nH]c(C)c1CCc1nc2c3ccccc3nc(SCC(=O)Nc3ccccc3F)n2n1	0.4	95*	-4	64*	nt	0.1
CCSc1nc(-c2cccs2)nc2c1c(=O)n(C)c(=O)n2C	nt	nt	nt	nt	-7	nt
Oc1ccc(N2CCN(C(=S)NCCc3ccccc3)CC2)cc1	0.5	38	-9	51*	nt	0.6
COc1cc(C2C(C(C)=O)=C(O)C(=O)N2c2ccc(C)cc2)ccc1O (stereo unspecified)	1.1	34	-5	-14	nt	0.7
CCOC(=O)c1c(C)nc2sccn12	0.9	-15	-2	12	-19	1.1
CCOC(=O)N1CCN(C(=O)CCCn2c(=O)[nH]c3ccccc3c2=O)CC1	1	6	4	-1	-22	0.9
O=C(Nc1ccc(Cl)cc1)C1CC=CCC1C(=O)OCC(F)(F)C(F)F (stereo unspecified)	0.8	-2	1	21	-20	1
COc1ccc(N2CCN(S(=O)(=O)Cc3ccccc3)CC2)cc1	1.3	-17	-11	-30	nt	1.2
CSc1nc(-c2ccccc2)[nH]c(=S)c1C(C)=O	0.8	55*	3	20	nt	0.5
O=C1NC2(CCCCC2)N=C1c1ccc(F)cc1	0.8	10	0	17	-16	0.9
COc1cc(Cn2c(N)c(C#N)c3nc4ccccc4nc32)cc(OC)c1	1.1	56*	-7	-6	-4	0.4
CCOCCSC1=C(C#N)C(c2cccs2)C(C(C)=O)=C(C)N1 (stereo unspecified)	0.1	83*	4	90*	35	0.2
CCOC(=O)c1ccc(NCc2ccc(N(C)C)cc2)cc1	0.5	4	1	54*	-6	1
CCOC(=O)C(CC)n1nc(C)n2c(cc3sccc32)c1=O (stereo unspecified)	0.7	50	nt	31	9	0.5
CCc1ccc(NC(=O)CSc2nnc(CNC(=O)c3c(F)cccc3Cl)o2)cc1	0.8	52*	1	21	-5	0.5
CC(=O)c1cccc(NC(=O)Nc2ccc3c(c2)N(C)C(=O)CS3)c1	0.3	59*	24	68*	11	0.4
COC(=O)C1=C(N)Oc2cc(C)n(Cc3cccnc3)c(=O)c2C1c1cccc(OC)c1OC (stereo unspecified)	0.7	50*	0	35	-38	0.5
Cc1c(C(=O)N2CCCC2)nnn1-c1nonc1N	0.5	3	4	52*	-17	1
O=C(CCN1CCN(CC(=O)Nc2ccccc2Cl)CC1)Nc1ccccc1F	0.2	43	4	77*	5	0.6
Cc1ccc(NC(=O)CSc2nnc(CSc3nc(C)cc(C)n3)n2Cc2ccco2)c(C)c1	0.9	28	-2	8	2	0.7
COC(=O)C1=C(N)Oc2cc(C)n(CC3CCCO3)c(=O)c2C1c1ccc(Cl)cc1 (stereo unspecified)	0.3	57*	-2	67*	39	0.4
SMILES	CYP2C19 activ	CYP2C9 inhib	Ecoli WT expand	CYP2C19 inhib	Ecoli tolC	CYP2C9 activ
COC(=O)COc1cccc(-n2cnnn2)c1	0.9	6	5	8	-12	0.9
COc1ccc(C(=O)Nc2cccc(C(C)=O)c2)c(OC)c1OC	0.4	15	-3	63*	nt	0.8
COc1ccc2c(C(=O)CN(C)C3CCCCC3)c[nH]c2c1	nt	nt	-1	nt	7	nt
CCOc1ccc(OCCOc2ncnc3ccccc23)cc1	0.7	12	3	34	nt	0.9
CCOC(=O)C1=C(C)NC(SCC(=O)Nc2cc(C)on2)=C(C#N)C1c1cccs1 (stereo unspecified)	0.1	95*	-1	91*	94*	0.1
O=C(CSc1ncc(C(F)(F)F)cc1Cl)N1CCN(S(=O)(=O)c2ccccc2)CC1	0.2	0	-4	81*	3	1
CCCn1nnc(NC(=O)Cc2ccccc2)n1	0.8	1	3	21	nt	1
Cc1ccc2oc(Nc3nc(C)cc(C)n3)nc2c1	1	-5	-2	3	10	1
CC(=O)C1=C(C)NC(SCC(=O)c2ccc(Cl)cc2Cl)=C(C#N)C1c1ccco1 (stereo unspecified)	0	100*	-12	100*	48	0
CCOC(=O)Cn1c(-c2ccccn2)nc2ccccc21	0.5	1	-3	51*	-2	1
O=S(=O)(Cc1cc(Sc2ccc(Cl)cc2)nc(-c2ccccc2)n1)c1ccccc1	0.3	81*	-3	65*	nt	0.2
Cn1c(=O)oc2cc(S(=O)(=O)N3CCCC(C(=O)NC4CCCc5ccccc54)C3)ccc21 (stereo unspecified)	0.9	60*	-2	7	nt	0.4
Cc1cccc(Oc2ncnc3oc(-c4ccccc4)cc23)c1C	0.7	54*	-4	28	nt	0.5
Cc1ccccc1OCC1CN(CN2CCOCC2)C(=O)O1 (stereo unspecified)	0.9	-13	6	11	-11	1.1
CCOC(=O)Cn1ncc(-c2ccccc2)c1N	nt	nt	-5	nt	-11	nt
Cc1noc(C)c1CSc1ncnc2sc3c(c12)CCC3	0.8	11	nt	24	1	0.9
C=CCOC(=O)C1=C(C)OC(N)=C(C#N)C1c1ccccc1F (stereo unspecified)	0.2	56*	0	81*	7	0.4
CCn1c(-c2ccc3ncccc3c2)n[nH]c1=S	0.7	3	1	26	nt	1
COc1ccccc1N1CCN(C(=O)CSc2nc(-c3ccccc3)cc(=O)[nH]2)CC1	nt	nt	-3	nt	9	nt
COc1cc(CN2CCN(c3ccc(C)cc3)CC2)cc([N+](=O)[O-])c1O	1	9	-4	1	nt	0.9
COc1ccc(CNC(=O)c2cc(-c3ccco3)on2)cc1	0.8	15	-8	21	-23	0.9
CC(c1ccccc1)n1c(-c2ccncc2)n[nH]c1=S (stereo unspecified)	0.2	65*	2	78*	-6	0.3
FC(F)(F)c1ccccc1NC(=S)N1CCN(c2ncccn2)CC1	0.6	24	0	42	nt	0.8
